Columns and labels:
Midkine = target: T1, Midkine (Homo sapiens, UniProt P21741); assay: Inhibition of fluorescein labelled heparin-like hexasaccharide probe binding to recombinant human midkine after 5 mins by fluorescence polarization assay
T1 sequence (P21741 whole entry): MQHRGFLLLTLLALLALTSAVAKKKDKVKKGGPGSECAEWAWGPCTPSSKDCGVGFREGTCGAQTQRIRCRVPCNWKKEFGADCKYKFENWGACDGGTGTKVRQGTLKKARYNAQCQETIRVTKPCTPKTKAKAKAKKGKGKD
Outline: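 Recombinant human midkine at 63 nM final with 10 nM fluorescein-labelled heparin-like hexasaccharide probe in PBS (10 mM, pH 7.4) plus 0.5% BSA. […] Shaken 5 min in the dark; polarization read at ex 485 / em 535 nm. Triplicate wells averaged, one-site competition fit for IC50. At least three independent experiments.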

[1] = target: Fibroblast growth factor 2 (Homo sapiens, UniProt P09038); assay: Inhibition of fluorescein labelled heparin-like hexasaccharide probe binding to recombinant human FGF-2 after 5 mins by fluorescence polarization assay
Sequence of Fibroblast growth factor 2 (P09038 143-288 limits assumed): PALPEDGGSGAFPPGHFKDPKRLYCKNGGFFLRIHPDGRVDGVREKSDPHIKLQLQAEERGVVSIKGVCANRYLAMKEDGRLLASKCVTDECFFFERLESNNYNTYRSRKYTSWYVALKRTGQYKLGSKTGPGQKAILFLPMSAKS

[2] = Solubility of the compound in PBS buffer at 100 uM at pH 7.4 in presence of 1% DMSO; type: physicochemical; conditions: pH 7.4, 100 µM

Row | IC50 (Midkine) [µM] | IC50 [1] [µM] | solubility [2] | SMILES
1 | 1.3 | 42 | – | COc1ccc(O[C@@H]2O[C@H](C(=O)OCc3ccccc3)[C@@H](O[C@@H]3O[C@H](COS(=O)(=O)O)[C@@H](OS(=O)(=O)O)[C@H](O[C@@H]4O[C@H](C(=O)OCc5ccccc5)[C@@H](O[C@@H]5O[C@H](COS(=O)(=O)O)[C@@H](OS(=O)(=O)O)[C@H](OC(=O)CCC(C)=O)[C@H]5NC(=O)C(F)(F)F)[C@H](OCc5ccccc5)[C@H]4OC(=O)c4ccccc4)[C@H]3NC(=O)C(F)(F)F)[C@H](OCc3ccccc3)[C@H]2OC(=O)c2ccccc2)cc1
2 | – | – | Soluble | COc1ccc(O[C@@H]2O[C@H](COC(=O)CCC(F)(F)C(F)(F)C(F)(F)C(F)(F)C(F)(F)C(F)(F)C(F)(F)C(F)(F)F)[C@@H](O[C@@H]3O[C@H](CO[SH+]([O-])(O)O)[C@@H](O[SH+]([O-])(O)O)[C@H](O[C@@H]4O[C@H](COC(=O)C(C)(C)C)[C@@H](O[C@@H]5O[C@H](CO[SH+]([O-])(O)O)[C@@H](O[SH+]([O-])(O)O)[C@H](OC(=O)CCC(C)=O)[C@H]5N5C(=O)c6ccccc6C5=O)[C@H](OCc5ccccc5)[C@H]4OC(=O)c4ccccc4)[C@H]3N3C(=O)c4ccccc4C3=O)[C@H](OCc3ccccc3)[C@H]2OC(=O)c2ccccc2)cc1
3 | 254 | 271 | – | COc1ccc(O[C@@H]2O[C@H](C(=O)O)[C@@H](O[C@@H]3O[C@H](COS(=O)(=O)O)[C@@H](OS(=O)(=O)O)[C@H](O[C@@H]4O[C@H](C(=O)O)[C@@H](O[C@@H]5O[C@H](COS(=O)(=O)O)[C@@H](OS(=O)(=O)O)[C@H](O)[C@H]5NC(C)=O)[C@H](O)[C@H]4O)[C@H]3NC(C)=O)[C@H](O)[C@H]2O)cc1
